Key:
[1] = Study 1 Part 2: repeat ascending dose; assay type: in vivo, human; settings: SDDPI; for CL/F / Racc / AUC(0-t): geometric mean (% CV); for AUC(0-t) / Tmax: human, plasma, inhaled; for AUC(0-t): AUC0–24 h; for Tmax: median (range)
Method in brief: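 Blood was collected in lithium heparin, chilled on ice, and centrifuged at 2,000 ×g for 15 min at ~4°C. Plasma was stabilised with 1 M citric acid (100 µL per 1 mL plasma) and stored at ≤−65°C. After solid-phase extraction, samples were assayed by validated LC-MS/MS with heated electrospray and a deuterated internal standard (LLOQ 10 pg/mL). PK parameters were derived non-compartmentally.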

[2] = Study 1 Part 2: adverse events after multiple OD doses via SDDPI; assay type: in vivo, human
Method in brief: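 In Study 1 Part 2, healthy men were randomized to five parallel, dose-escalating cohorts. Each received test compound (100–1,600 µg) or matching placebo once daily for 7 days via a capsule-based single-dose dry-powder inhaler. AEs and investigator-assessed relation to study medication were recorded. Results are number (%) of subjects in the safety population (randomized, at least one dose).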

Question: With `CS(=O)(=O)Nc1ccc(C(=O)O[C@@H](Cc2c(Cl)c[n+]([O-])cc2Cl)c2ccc(OC(F)F)c(OCC3CC3)c2)cc1OCC1CC1` [CHF6001] as the compound, how does the CL/F ([1]; 100 µg OD, Day 7, N=7) read?
Answer: 723 (41.1) mL/min

Question: What about the Racc ([1]; 100 µg OD, Day 7, N=7) of the same compound?
Answer: 2.89 (16.6)

Question: What about the CL/F ([1]; 300 µg OD, Day 7, N=8) of the same compound?
Answer: 860 (44.7) mL/min

Question: And the Racc ([1]; 300 µg OD, Day 7, N=8)?
Answer: 2.49 (31.8)

Question: What about the CL/F ([1]; 600 µg OD, Day 7, N=9) of the same compound?
Answer: 956 (28.2) mL/min

Question: What about the Racc ([1]; 600 µg OD, Day 7, N=9) of the same compound?
Answer: 2.47 (20.2)

Question: What about the CL/F ([1]; 1,200 µg OD, Day 7, N=9) of the same compound?
Answer: 772 (26.6) mL/min

Question: What about the Racc ([1]; 1,200 µg OD, Day 7, N=9) of the same compound?
Answer: 2.74 (28.2)

Question: And the CL/F ([1]; 1,600 µg OD, Day 7, N=6)?
Answer: 910 (17.0) mL/min

Question: What about the Racc ([1]; 1,600 µg OD, Day 7, N=6) of the same compound?
Answer: 2.75 (16.5)

Question: What about the AUC(0-t) ([1]; 100 ug, 100 µg OD, Day 1, N=7) of the same compound?
Answer: 0.796 ng·h/mL

Question: What about the AUC(0-t) ([1]; 100 ug, 100 µg OD, Day 7, N=7) of the same compound?
Answer: 2.3 ng·h/mL

Question: And the Tmax ([1]; 100 ug, 100 µg OD, Day 1, N=7)?
Answer: 1.5 h

Question: What about the Tmax ([1]; 100 ug, 100 µg OD, Day 7, N=7) of the same compound?
Answer: 1 h

Question: What about the AUC(0-t) ([1]; 300 ug, 300 µg OD, Day 1, N=8) of the same compound?
Answer: 2.34 ng·h/mL

Question: And the AUC(0-t) ([1]; 300 ug, 300 µg OD, Day 7, N=8)?
Answer: 5.82 ng·h/mL

Question: What about the Tmax ([1]; 300 ug, 300 µg OD, Day 1, N=8) of the same compound?
Answer: 2 h

Question: And the Tmax ([1]; 300 ug, 300 µg OD, Day 7, N=8)?
Answer: 1 h

Question: And the AUC(0-t) ([1]; 600 ug, 600 µg OD, Day 1, N=9)?
Answer: 4.24 ng·h/mL

Question: And the AUC(0-t) ([1]; 600 ug, 600 µg OD, Day 7, N=9)?
Answer: 10.5 ng·h/mL

Question: And the Tmax ([1]; 600 ug, 600 µg OD, Day 1, N=9)?
Answer: 1.5 h

Question: What about the Tmax ([1]; 600 ug, 600 µg OD, Day 7, N=9) of the same compound?
Answer: 2 h

Question: What about the “AE considered related to study medication” value ([2]; 100 µg OD 7 days, N=8) of the same compound?
Answer: 0 Number (%) of subjects

Question: What about the “AE leading to death” value ([2]; 100 µg OD 7 days, N=8) of the same compound?
Answer: 0 Number (%) of subjects

Question: And the “AE leading to withdrawal” value ([2]; 100 µg OD 7 days, N=8)?
Answer: 0 Number (%) of subjects

Question: And the “At least one AE” value ([2]; 100 µg OD 7 days, N=8)?
Answer: 3 (37.5) Number (%) of subjects

Question: What about the “At least one SAE” value ([2]; 100 µg OD 7 days, N=8) of the same compound?
Answer: 0 Number (%) of subjects

Question: And the “Back pain (AE)” value ([2]; 100 µg OD 7 days, N=8)?
Answer: 0 Number (%) of subjects

Question: What about the “Diarrhea (AE considered related to study medication)” value (“Diarrhea” below) ([2]; 100 µg OD 7 days, N=8) of the same compound?
Answer: 0 Number (%) of subjects

Question: And the “Flatulence (AE considered related to study medication)” value (“Flatulence” below) ([2]; 100 µg OD 7 days, N=8)?
Answer: 0 Number (%) of subjects

Question: What about the “Headache (AE considered related to study medication)” value ([2]; 100 µg OD 7 days, N=8) of the same compound?
Answer: 0 Number (%) of subjects

Question: What about the “Headache (AE)” value ([2]; 100 µg OD 7 days, N=8) of the same compound?
Answer: 0 Number (%) of subjects

Question: And the “Nausea (AE considered related to study medication)” value (from here on “Nausea”) ([2]; 100 µg OD 7 days, N=8)?
Answer: 0 Number (%) of subjects

Question: What about the “Parosmia (AE considered related to study medication)” value (shortened to “Parosmia”) ([2]; 100 µg OD 7 days, N=8) of the same compound?
Answer: 0 Number (%) of subjects

Question: And the “Severe AE” value ([2]; 100 µg OD 7 days, N=8)?
Answer: 0 Number (%) of subjects

Question: And the “AE considered related to study medication” value ([2]; 300 µg OD 7 days, N=8)?
Answer: 0 Number (%) of subjects

Question: And the “AE leading to death” value ([2]; 300 µg OD 7 days, N=8)?
Answer: 0 Number (%) of subjects

Question: And the “AE leading to withdrawal” value ([2]; 300 µg OD 7 days, N=8)?
Answer: 0 Number (%) of subjects

Question: And the “At least one AE” value ([2]; 300 µg OD 7 days, N=8)?
Answer: 2 (25.0) Number (%) of subjects

Question: And the “At least one SAE” value ([2]; 300 µg OD 7 days, N=8)?
Answer: 0 Number (%) of subjects

Question: And the “Back pain (AE)” value ([2]; 300 µg OD 7 days, N=8)?
Answer: 0 Number (%) of subjects

Question: What about the “Diarrhea” value ([2]; 300 µg OD 7 days, N=8) of the same compound?
Answer: 0 Number (%) of subjects

Question: And the “Flatulence” value ([2]; 300 µg OD 7 days, N=8)?
Answer: 0 Number (%) of subjects

Question: What about the “Headache (AE considered related to study medication)” value ([2]; 300 µg OD 7 days, N=8) of the same compound?
Answer: 0 Number (%) of subjects

Question: What about the “Headache (AE)” value ([2]; 300 µg OD 7 days, N=8) of the same compound?
Answer: 0 Number (%) of subjects

Question: What about the “Nausea” value ([2]; 300 µg OD 7 days, N=8) of the same compound?
Answer: 0 Number (%) of subjects

Question: And the “Parosmia” value ([2]; 300 µg OD 7 days, N=8)?
Answer: 0 Number (%) of subjects

Question: And the “Severe AE” value ([2]; 300 µg OD 7 days, N=8)?
Answer: 0 Number (%) of subjects

Question: And the “AE considered related to study medication” value ([2]; 600 µg OD 7 days, N=9)?
Answer: 0 Number (%) of subjects

Question: What about the “AE leading to death” value ([2]; 600 µg OD 7 days, N=9) of the same compound?
Answer: 0 Number (%) of subjects

Question: And the “AE leading to withdrawal” value ([2]; 600 µg OD 7 days, N=9)?
Answer: 0 Number (%) of subjects

Question: And the “At least one AE” value ([2]; 600 µg OD 7 days, N=9)?
Answer: 5 (55.6) Number (%) of subjects

Question: And the “At least one SAE” value ([2]; 600 µg OD 7 days, N=9)?
Answer: 0 Number (%) of subjects

Question: And the “Back pain (AE)” value ([2]; 600 µg OD 7 days, N=9)?
Answer: 0 Number (%) of subjects

Question: And the “Diarrhea” value ([2]; 600 µg OD 7 days, N=9)?
Answer: 0 Number (%) of subjects

Question: What about the “Flatulence” value ([2]; 600 µg OD 7 days, N=9) of the same compound?
Answer: 0 Number (%) of subjects

Question: What about the “Headache (AE considered related to study medication)” value ([2]; 600 µg OD 7 days, N=9) of the same compound?
Answer: 0 Number (%) of subjects

Question: What about the “Headache (AE)” value ([2]; 600 µg OD 7 days, N=9) of the same compound?
Answer: 2 (22.2) Number (%) of subjects

Question: What about the “Nausea” value ([2]; 600 µg OD 7 days, N=9) of the same compound?
Answer: 0 Number (%) of subjects

Question: And the “Parosmia” value ([2]; 600 µg OD 7 days, N=9)?
Answer: 0 Number (%) of subjects

Question: What about the “Severe AE” value ([2]; 600 µg OD 7 days, N=9) of the same compound?
Answer: 0 Number (%) of subjects

Question: And the “AE considered related to study medication” value ([2]; 1,200 µg OD 7 days, N=9)?
Answer: 0 Number (%) of subjects

Question: What about the “AE leading to death” value ([2]; 1,200 µg OD 7 days, N=9) of the same compound?
Answer: 0 Number (%) of subjects

Question: What about the “AE leading to withdrawal” value ([2]; 1,200 µg OD 7 days, N=9) of the same compound?
Answer: 0 Number (%) of subjects

Question: And the “At least one AE” value ([2]; 1,200 µg OD 7 days, N=9)?
Answer: 2 (22.2) Number (%) of subjects
